The results in this text go back to PubChem BioAssay.

The nature of assay [1]: Her2 expression decrease, cell viability multiplex – SKBR3 breast tumor cells, AlphaScreen, ATP viability, primary screen (AID 461;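 active = Her2 level under about 52% in both replicate screens, with viability over 70% of control, limit read from the data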;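 as to Her2 level: lower value means less Her2 protein in the cells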;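 as to viability: percent of carrier control wells set as 100% viability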). As to conditions: SKBR3 Her2 protein level, 18-24 h, measured here: SKBR3 viability, ATP luminescence, at 10 µM.
The target of assay [2] is Receptor tyrosine-protein kinase erbB-2 (Homo sapiens) (UniProt P04626). The assay is described as above. The note with it: 18-24 h, at 10 µM, stronger effect = lower value.
Assay [3] can be described thus: reduced viability of SK-BR-3 breast cancer cells – cell-based, 24 h, human, pilot screen (AID 572;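 active = viability at or below 10% of carrier control in both of two separate runs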;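 also: compound exposure lasted between 18 and 24 h rather than exactly 24 h; 100% = carrier-treated control wells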). The note with it: SK-BR-3 viability, CellTiter-Glo luminescence, at 10 µM, stronger effect = lower value. A general note: In ATP-based viability assays light output follows the ATP content of the culture.
A short description of assay [4]: HUVEC growth inhibition – cell-based, human, primary screen (AID 575;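 active = viability at or below 30% in both replicate assays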;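 also: 100% = median of untreated cell wells with 0.1% DMSO on each plate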). As to conditions: HUVEC proliferation, CellTiter-Glo luminescence, 72 h; at 10 µM; stronger effect = lower value. Summed up: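 Material: primary human umbilical vein endothelial cells / Schedule: 72 h exposure, 37 °C, 5% CO2, 30 min RT equilibration / Signal: ATP-based CellTiter-Glo luminescent read / Read-out basis: percent of median DMSO-control luminescence / Control set: 32 DMSO-only cell-control wells (high), 32 MePR drug-control wells (low) per plate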

A short description of assay [5]: H69AR cell proliferation blockers – human, duplicate replicates, primary screen (AID 580;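 active = viability at or under a set limit in both replicates, limit being median viability minus 3 SD, cut at about 48% in these data, passing the limit was not always enough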;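 also: 100% = mean luminescence of untreated wells and 0% = no signal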). The note with it: H69AR lung tumor cells viability, ATP luminescence, 72 h; at 10 µM; stronger effect = lower value.
The nature of assay [6]: MRP1 drug-resistance reversers in H69AR cells – cell-based, doxorubicin co-treatment, pilot screen (AID 601;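 active = viability loss from added drug above about 55%, and viability with drug at most 40%, in both replicates, limit read from the data, passing the limit was not always enough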). The note with it: CellTiter-Glo, 72 h, at 10 µM; for differential viability (reversal): stronger effect = higher value.
A short description of assay [7]: yeast transport mutant growth inhibition pilot in 384-well plates, post-Golgi transport modulator project (AID 636; in the data active = inhibition above about 31%). The note with it: absorbance 615 nm, about 18 h, stronger effect = higher value.
A short description of assay [8]: growth suppression of yeast trafficking mutant, preliminary HTS, modulators of trafficking downstream of Golgi apparatus project, 1536-format plate, OD 615 nm (AID 637). As to conditions: yeast transport mutant growth, absorbance 615 nm, 18 h; stronger effect = higher value.
[9] abbreviates: H69AR cells + 2 uM doxorubicin, measured here: viability with 2 uM doxorubicin, stronger effect = lower value.
Setting [10] is: H69AR cells, compound alone cytotoxicity.

Calls of active or inactive are those of the source. Rule as the data show it, unless noted: active = inhibition above about 30%; inactive = the rest.

A word on the viability: it is a read-out of living cells in per cent, often relative to untreated cells. As usually defined, the inhibition is the change of the read-out against control, counted positive when it falls.

Chain of Receptor tyrosine-protein kinase erbB-2 (Homo sapiens) (P04626 whole entry, looked up): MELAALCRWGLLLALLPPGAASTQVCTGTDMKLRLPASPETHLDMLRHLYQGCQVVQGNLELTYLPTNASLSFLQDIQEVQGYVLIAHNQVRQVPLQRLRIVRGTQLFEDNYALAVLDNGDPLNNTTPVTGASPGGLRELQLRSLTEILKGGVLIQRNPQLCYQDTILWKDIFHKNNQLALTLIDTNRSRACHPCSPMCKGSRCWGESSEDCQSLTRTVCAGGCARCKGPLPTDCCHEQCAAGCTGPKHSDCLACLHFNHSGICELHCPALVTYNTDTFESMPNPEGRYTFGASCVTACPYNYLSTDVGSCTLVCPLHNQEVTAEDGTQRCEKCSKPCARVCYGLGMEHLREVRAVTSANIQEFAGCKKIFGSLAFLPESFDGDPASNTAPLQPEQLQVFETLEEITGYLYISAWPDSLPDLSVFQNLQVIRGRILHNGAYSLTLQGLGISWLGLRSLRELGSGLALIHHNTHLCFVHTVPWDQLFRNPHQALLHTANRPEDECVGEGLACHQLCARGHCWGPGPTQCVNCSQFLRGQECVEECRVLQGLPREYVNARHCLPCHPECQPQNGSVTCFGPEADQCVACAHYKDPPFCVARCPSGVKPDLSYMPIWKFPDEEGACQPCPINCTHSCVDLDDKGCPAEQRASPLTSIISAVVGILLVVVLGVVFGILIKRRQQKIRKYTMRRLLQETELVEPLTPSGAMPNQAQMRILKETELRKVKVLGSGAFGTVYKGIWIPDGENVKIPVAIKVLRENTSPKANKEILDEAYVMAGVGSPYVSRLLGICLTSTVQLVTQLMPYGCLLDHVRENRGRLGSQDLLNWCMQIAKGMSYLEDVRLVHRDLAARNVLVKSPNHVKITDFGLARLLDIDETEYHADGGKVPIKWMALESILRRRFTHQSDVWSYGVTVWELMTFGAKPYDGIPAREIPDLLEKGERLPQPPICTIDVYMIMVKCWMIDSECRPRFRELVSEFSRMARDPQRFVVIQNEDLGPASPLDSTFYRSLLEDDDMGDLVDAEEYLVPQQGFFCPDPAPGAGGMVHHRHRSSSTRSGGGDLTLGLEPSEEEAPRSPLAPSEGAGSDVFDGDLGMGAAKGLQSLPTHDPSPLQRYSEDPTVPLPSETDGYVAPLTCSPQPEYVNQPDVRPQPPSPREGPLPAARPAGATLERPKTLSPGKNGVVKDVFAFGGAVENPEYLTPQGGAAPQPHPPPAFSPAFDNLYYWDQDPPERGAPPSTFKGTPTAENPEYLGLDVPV

As for `COCc1nnc(NS(=O)(=O)c2ccc(Br)cc2)s1`, the viability in assay [1] was 99.5%; in assay [3] it was 99.5% (inactive); in assay [4], 108% (inactive); in assay [5], 91.3% (inactive); in assay [6] (setting [9]), 95.8%; in assay [6] (setting [10]), 91.3%. The Her2 level in assay [2] was 92% (inactive). Moreover, the differential viability (reversal) in assay [6] (H69AR cells + 2 uM doxorubicin) was -4.46% (inactive). Moreover, the inhibition in assay [7] was -5.2% (inactive); in assay [8], -1.75% (inactive).

Turning to `Cc1cc(S(=O)(=O)n2cnc3ccccc32)c(C)cc1Cl`, the viability was 86.5% in assay [1]; 86.5% (inactive) in assay [3]; 99.1% (inactive) in assay [4]; 102% (inactive) in assay [5]; 92.4% in assay [6] (setting [9]); 102% in assay [6] (setting [10]). Further, the Her2 level in assay [2] was 120% (inactive). For the same compound, in assay [6] (H69AR cells + 2 uM doxorubicin), the differential viability (reversal) was 9.41% (inactive). Also, the inhibition in assay [7] was -3.42% (inactive); in assay [8], -3.97% (inactive).

With `Cc1ccccc1OCc1nnc(SCC(=O)NCc2ccccc2)n1C`, the viability in assay [1] is 96%; in assay [3], 96% (inactive); in assay [4] it was 88.4% (inactive); in assay [5] it was 104% (inactive); in assay [6] (setting [9]) it was 95.2%; in assay [6] (setting [10]), 104%. The Her2 level in assay [2] is 84.5% (inactive). Further, in assay [6] (H69AR cells + 2 uM doxorubicin), the differential viability (reversal) was 8.75% (inactive). The inhibition in assay [7] was -4.66% (inactive); in assay [8] it was -3.02% (inactive).

Regarding `COc1ccccc1CC(NC(C)=O)C(=O)NC1CCN(c2nnnn2-c2ccccc2)CC1` (stereo not given), the viability in assay [1] was 97%; in assay [3], 97% (inactive); in assay [4] it was 94.8% (inactive); in assay [5] it was 96.5% (inactive); in assay [6] (setting [9]), 97.5%; in assay [6] (setting [10]) it was 96.5%. In addition, the Her2 level in assay [2] was 102% (inactive). For the same compound, the differential viability (reversal) in assay [6] (H69AR cells + 2 uM doxorubicin) is -1.01% (inactive). Further, the inhibition in assay [7] was -0.95% (inactive); in assay [8], 0% (inactive).

Regarding `COc1c2ccoc2nc2c(OC)c(OCC(O)C(C)(C)O)ccc12` (stereo not given), the viability in assay [1] was 100%; in assay [3], 100% (inactive); in assay [4], 94.4% (inactive); in assay [5], 95.4% (inactive); in assay [6] (setting [9]), 93.2%; in assay [6] (setting [10]), 95.4%. The Her2 level in assay [2] is 97.5% (inactive). Further, in assay [6] (H69AR cells + 2 uM doxorubicin), the differential viability (reversal) was 2.17% (inactive). Also, the values for the inhibition in assay [7] and in assay [8] were -2.8% (inactive) and 3.39% (inactive), respectively.

Consider `CCOc1ccccc1N1CCN(C(=O)c2ccncc2)CC1`, for which the viability in assay [1] is 97%; in assay [3], 97% (inactive); in assay [4] it was 90.2% (inactive); in assay [5] it was 93.6% (inactive); in assay [6] (setting [9]), 80.2%; in assay [6] (setting [10]), 93.6%. Moreover, in assay [2], the Her2 level was 100% (inactive). Further, in assay [6] (H69AR cells + 2 uM doxorubicin), the differential viability (reversal) is 13.4% (inactive). The values for the inhibition in assay [7] and in assay [8] were -2.99% (inactive) and -9.34% (inactive), respectively.

On to `OC1(c2cccc(C(F)(F)F)c2)CCNCC1`, for which the viability in assay [1] was 110%; in assay [3], 110% (inactive); in assay [4] it was 96.5% (inactive); in assay [5] it was 90.8% (inactive); in assay [6] (setting [9]), 86.2%; in assay [6] (setting [10]), 90.8%. In assay [2], the Her2 level is 91% (inactive). In addition, the differential viability (reversal) in assay [6] (H69AR cells + 2 uM doxorubicin) is 4.62% (inactive). Also, the figures for the inhibition in assay [7] and in assay [8] were -8.53% (inactive) and -3.02% (inactive), respectively.

On to `COc1cc(OC)cc(-c2nc3nc(C)c(CCC(=O)O)c(C)n3n2)c1`, for which the viability in assay [1] is 106%; in assay [3] it was 106% (inactive); in assay [4], 80.1% (inactive); in assay [5], 91.5% (inactive); in assay [6] (setting [9]) it was 84%; in assay [6] (setting [10]) it was 91.5%. Moreover, the Her2 level in assay [2] was 81.5% (inactive). The differential viability (reversal) in assay [6] (H69AR cells + 2 uM doxorubicin) was 7.47% (inactive). Further, the inhibition in assay [7] was -4.08% (inactive); in assay [8], 0.18% (inactive).

`CC(=O)N(CCc1ccccc1C)Cc1cc2cc3c(cc2[nH]c1=O)OCO3`: the viability in assay [1] is 99%; in assay [3] it was 99% (inactive); in assay [4] it was 90.1% (inactive); in assay [5], 91.2% (inactive); in assay [6] (setting [9]) it was 93.9%; in assay [6] (setting [10]), 91.2%. Moreover, the Her2 level in assay [2] was 85.5% (inactive). Moreover, the differential viability (reversal) in assay [6] (H69AR cells + 2 uM doxorubicin) is -2.76% (inactive). Moreover, the inhibition in assay [7] is -2.03% (inactive); in assay [8], 4.44% (inactive).

For `Cc1ccc(S(=O)(=O)CC2CSc3nnc(C)c(=O)n32)cc1` (stereo not given), the viability in assay [1] was 136%; in assay [3], 136% (inactive); in assay [4], 125% (inactive); in assay [5], 88% (inactive); in assay [6] (setting [9]) it was 85.4%; in assay [6] (setting [10]), 88%. The Her2 level in assay [2] is 112% (inactive). For the same compound, the differential viability (reversal) in assay [6] (H69AR cells + 2 uM doxorubicin) was 2.67% (inactive). In addition, the figures for the inhibition in assay [7] and in assay [8] were -5.26% (inactive) and 1.17% (inactive), respectively.

Regarding `CCOc1ccc(C(CC(=O)O)NC(=O)c2ccco2)cc1OC` (stereo not given), the viability was 102% in assay [1]; 102% (inactive) in assay [3]; 104% (inactive) in assay [4]; 94.2% (inactive) in assay [5]; 92.3% in assay [6] (setting [9]); 94.2% in assay [6] (setting [10]). In assay [2], the Her2 level was 102% (inactive). Moreover, the differential viability (reversal) in assay [6] (H69AR cells + 2 uM doxorubicin) is 1.89% (inactive). Besides, the inhibition in assay [7] is -6.76% (inactive); in assay [8] it was -1.33% (inactive).

For the compound `CCOc1ccc(OCC)c2sc(C)nc12`, the viability is 107% in assay [1]; 107% (inactive) in assay [3]; 102% (inactive) in assay [4]; 99.5% (inactive) in assay [5]; 87.1% in assay [6] (setting [9]); 99.5% in assay [6] (setting [10]). The Her2 level in assay [2] was 94% (inactive). Further, the differential viability (reversal) in assay [6] (H69AR cells + 2 uM doxorubicin) is 12.4% (inactive). For the same compound, the inhibition in assay [7] is 0.79% (inactive); in assay [8] it was 1.48% (inactive).

Regarding `O=C(c1ccco1)N1CCN(c2c(-c3ccccc3)c3cc(Cl)ccc3[nH]c2=O)CC1`, the viability in assay [1] is 94%; in assay [3], 94% (inactive); in assay [4], 52.4% (inactive); in assay [5], 24.5% (active); in assay [6] (setting [9]) it was 6.86%; in assay [6] (setting [10]) it was 24.5%. Besides, in assay [2], the Her2 level is 61.5% (inactive). Also, in assay [6] (H69AR cells + 2 uM doxorubicin), the differential viability (reversal) is 17.6% (inactive). Moreover, the inhibition in assay [7] is -2.11% (inactive); in assay [8], 7.42% (inactive).

Regarding `CN(CC(=O)N1CCN(C2CCCCC2)CC1)S(=O)(=O)c1cccc2nsnc12`, the viability in assay [1] was 88%; in assay [3] it was 88% (inactive); in assay [4] it was 107% (inactive); in assay [5], 97.2% (inactive); in assay [6] (setting [9]), 91.5%; in assay [6] (setting [10]), 97.2%. Moreover, the Her2 level in assay [2] is 83% (inactive). In addition, the differential viability (reversal) in assay [6] (H69AR cells + 2 uM doxorubicin) was 5.6% (inactive). Moreover, the inhibition is -4.53% (inactive) in assay [7] and 6.23% (inactive) in assay [8].

As for `O=C(O)c1ccc2noc(-c3ccccc3)c2c1`, the viability was 127% in assay [1]; 127% (inactive) in assay [3]; 86.9% (inactive) in assay [4]; 97.8% (inactive) in assay [5]; 92.4% in assay [6] (setting [9]); 97.8% in assay [6] (setting [10]). Further, in assay [2], the Her2 level was 106% (inactive). Further, the differential viability (reversal) in assay [6] (H69AR cells + 2 uM doxorubicin) is 5.36% (inactive). For the same compound, the inhibition was -4.74% (inactive) in assay [7] and -4% (inactive) in assay [8].
